From ChEMBL document CHEMBL2046302, “Fused tricyclic indoles as S1P₁ agonists with robust efficacy in animal models of autoimmune disease” (Bioorg Med Chem Lett, 2012)
Calls of active or inactive are those of the source. The calls are words filed in the database; no cut-off is given here.

Legend:
[1] = target: T1, Sphingosine 1-phosphate receptor 1 (Homo sapiens, UniProt P21453); test: Agonist activity against human S1P1 assessed as accumulation of cAMP by HTRF assay; type: functional
In short: (§1)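 Agonist EC50 was read from a cAMP HTRF assay run on human, rat and mouse S1P1. Response was scaled against S1P, and values are the mean of three or more replicates.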

[2] = target: Sphingosine 1-phosphate receptor 2 (Homo sapiens, UniProt O95136); test: Agonist activity against human S1P2 by beta arrestin recruitment assay; type: functional
In short: (§2)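 Agonist EC50 at human S1P1 through S1P5 was measured by β-arrestin recruitment. Values are the mean of three or more replicates.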

[3] = target: Sphingosine 1-phosphate receptor 1 (Rattus norvegicus, UniProt P48303); test: Agonist activity against rat S1P1 assessed as accumulation of cAMP by HTRF assay; type: functional; in short: as §1
[4] = target: Sphingosine 1-phosphate receptor 1 (Mus musculus, UniProt O08530); test: Agonist activity against mouse S1P1 assessed as accumulation of cAMP by HTRF assay; type: functional; in short: as §1
[5] = target: T1, Sphingosine 1-phosphate receptor 1; test: Agonist activity against human S1P1 by beta arrestin recruitment assay; type: functional; in short: as §2
[6] = target: Sphingosine 1-phosphate receptor 3 (Homo sapiens, UniProt Q99500); test: Agonist activity against human S1P3 by beta arrestin recruitment assay; type: functional; in short: as §2
[7] = Half life in mouse liver microsome; type: ADME; conditions: liver microsomes
[8] = target: T2, Sphingosine 1-phosphate receptor 4 (Homo sapiens, UniProt O95977); test: Agonist activity against human S1P4 by beta arrestin recruitment assay; type: functional; in short: as §2
T2 sequence (O95977 whole entry): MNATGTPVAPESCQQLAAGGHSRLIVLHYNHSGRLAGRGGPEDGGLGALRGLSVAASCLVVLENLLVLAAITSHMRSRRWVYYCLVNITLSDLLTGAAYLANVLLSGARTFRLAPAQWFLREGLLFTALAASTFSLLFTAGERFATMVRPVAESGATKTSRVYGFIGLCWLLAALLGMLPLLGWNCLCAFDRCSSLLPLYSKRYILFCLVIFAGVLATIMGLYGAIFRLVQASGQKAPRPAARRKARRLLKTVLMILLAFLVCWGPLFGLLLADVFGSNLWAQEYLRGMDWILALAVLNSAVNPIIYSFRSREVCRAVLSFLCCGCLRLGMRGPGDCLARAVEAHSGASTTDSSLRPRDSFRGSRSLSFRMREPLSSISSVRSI

[9] = target: Sphingosine 1-phosphate receptor 5 (Homo sapiens, UniProt Q9H228); test: Agonist activity against human S1P5 by beta arrestin recruitment assay; type: functional; in short: as §2
[10] = Half life in rat liver microsome; type: ADME; conditions: liver microsomes
[11] = Half life in human liver microsome; type: ADME; conditions: liver microsomes
[12] = Clearance in Sprague-Dawley rat at 2 mg/kg, iv and 3 mg/kg, po; type: ADME, organism-based; conditions: in vivo
In short: (§3)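 Male Sprague–Dawley rats received 2.0 mg/kg IV in 100% PEG400 and 3.0 mg/kg PO in 0.5% methyl cellulose. Clearance, Vss, terminal half-life, Cmax, AUClast and oral bioavailability were derived from plasma levels.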

[13] = Cmax in Sprague-Dawley rat in Sprague-Dawley rat at 2 mg/kg, iv and 3 mg/kg, po; type: ADME, organism-based; conditions: in vivo; in short: as §3
[14] = Volume of distribution at steady state in Sprague-Dawley rat at 2 mg/kg, iv and 3 mg/kg, po; type: ADME, organism-based; conditions: in vivo, read-out: Vdss; in short: as §3
[15] = Terminal half life in Sprague-Dawley rat at 2 mg/kg, iv and 3 mg/kg, po; type: ADME, organism-based; conditions: in vivo, read-out: beta t1/2 (converted); in short: as §3
[16] = AUClast in Sprague-Dawley rat in Sprague-Dawley rat at 2 mg/kg, iv and 3 mg/kg, po; type: ADME, organism-based; conditions: plasma; in short: as §3
[17] = Oral bioavailability in Sprague-Dawley rat at 3 mg/kg; type: ADME, organism-based; conditions: in vivo; in short: as §3
[18] = tested on: Mus musculus; test: Immunosuppressant activity in BALB/c mouse assessed as reduction in circulating lymphocyte at 6 mg/kg, po measured after 5 hrs; type: functional, organism-based; design: dose 6 mg/kg
In short: (§4)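 BALB/c mice were dosed orally as a suspension in 0.5% methyl cellulose, at 6 mg/kg or 1.0 mg/kg. Circulating lymphocytes were followed over time, with readings at 5 h and 24 h.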

[19] = tested on: Mus musculus; test: Immunosuppressant activity in BALB/c mouse assessed as reduction in circulating lymphocyte at 6 mg/kg, po measured up to 24 hrs; type: functional, organism-based; design: dose 6 mg/kg; in short: as §4
[20] = tested on: Mus musculus; test: Immunosuppressant activity in BALB/c mouse assessed as reduction in circulating lymphocyte at 30 mg/kg, po measured at 24 hrs; type: functional, organism-based; design: dose 30 mg/kg

T1 sequence (P21453 whole entry): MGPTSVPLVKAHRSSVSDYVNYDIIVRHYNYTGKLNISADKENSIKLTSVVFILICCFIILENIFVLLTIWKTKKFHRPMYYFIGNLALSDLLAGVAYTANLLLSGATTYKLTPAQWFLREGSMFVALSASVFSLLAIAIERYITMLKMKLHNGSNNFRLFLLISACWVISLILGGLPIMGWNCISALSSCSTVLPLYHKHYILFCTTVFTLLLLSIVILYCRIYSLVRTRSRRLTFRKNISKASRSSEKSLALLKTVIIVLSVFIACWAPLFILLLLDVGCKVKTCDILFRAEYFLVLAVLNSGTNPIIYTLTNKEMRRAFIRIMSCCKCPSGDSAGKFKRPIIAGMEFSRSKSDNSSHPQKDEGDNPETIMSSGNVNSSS
Sequence of Sphingosine 1-phosphate receptor 1 (Rattus norvegicus, UniProt P48303) (P48303 whole entry): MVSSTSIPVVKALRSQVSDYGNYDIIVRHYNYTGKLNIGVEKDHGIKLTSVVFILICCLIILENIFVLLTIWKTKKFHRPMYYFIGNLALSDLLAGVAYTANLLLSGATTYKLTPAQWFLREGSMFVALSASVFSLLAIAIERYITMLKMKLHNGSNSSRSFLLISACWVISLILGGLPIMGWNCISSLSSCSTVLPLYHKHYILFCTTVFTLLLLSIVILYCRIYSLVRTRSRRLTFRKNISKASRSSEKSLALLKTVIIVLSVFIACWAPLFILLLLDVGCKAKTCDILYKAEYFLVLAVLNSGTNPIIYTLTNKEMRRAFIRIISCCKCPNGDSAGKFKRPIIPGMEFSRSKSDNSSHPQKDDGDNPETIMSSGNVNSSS
Sequence of Sphingosine 1-phosphate receptor 5 (Q9H228 whole entry): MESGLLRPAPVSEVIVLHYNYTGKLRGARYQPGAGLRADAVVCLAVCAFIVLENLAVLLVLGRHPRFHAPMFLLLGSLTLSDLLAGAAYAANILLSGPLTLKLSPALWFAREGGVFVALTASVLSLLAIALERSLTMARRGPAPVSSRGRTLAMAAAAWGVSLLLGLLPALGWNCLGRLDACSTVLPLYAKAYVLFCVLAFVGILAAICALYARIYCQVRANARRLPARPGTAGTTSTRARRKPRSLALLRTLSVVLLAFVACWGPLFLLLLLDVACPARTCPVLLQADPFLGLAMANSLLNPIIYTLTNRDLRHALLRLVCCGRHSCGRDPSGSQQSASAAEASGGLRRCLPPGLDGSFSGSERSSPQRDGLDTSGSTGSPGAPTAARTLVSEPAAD
Sequence of Sphingosine 1-phosphate receptor 1 (Mus musculus, UniProt O08530) (O08530 whole entry): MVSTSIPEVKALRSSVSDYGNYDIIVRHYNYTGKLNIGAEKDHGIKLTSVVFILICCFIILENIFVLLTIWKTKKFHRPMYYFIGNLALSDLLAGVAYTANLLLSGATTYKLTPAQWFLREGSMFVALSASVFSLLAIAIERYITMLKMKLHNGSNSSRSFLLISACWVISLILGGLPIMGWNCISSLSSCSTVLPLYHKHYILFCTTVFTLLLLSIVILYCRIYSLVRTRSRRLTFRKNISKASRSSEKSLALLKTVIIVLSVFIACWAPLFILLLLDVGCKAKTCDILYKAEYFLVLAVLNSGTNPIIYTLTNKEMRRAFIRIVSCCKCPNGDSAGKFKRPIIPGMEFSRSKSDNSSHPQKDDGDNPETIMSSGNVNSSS
Sequence of Sphingosine 1-phosphate receptor 2 (O95136 whole entry): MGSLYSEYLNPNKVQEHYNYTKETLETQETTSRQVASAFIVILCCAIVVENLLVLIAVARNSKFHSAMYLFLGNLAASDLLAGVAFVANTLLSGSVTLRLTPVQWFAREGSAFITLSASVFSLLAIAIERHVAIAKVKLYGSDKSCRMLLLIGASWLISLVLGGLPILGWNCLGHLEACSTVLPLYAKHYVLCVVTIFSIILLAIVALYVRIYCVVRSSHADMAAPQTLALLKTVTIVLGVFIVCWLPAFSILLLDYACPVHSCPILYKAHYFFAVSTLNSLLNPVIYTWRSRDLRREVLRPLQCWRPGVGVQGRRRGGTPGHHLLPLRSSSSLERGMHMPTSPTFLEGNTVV
Sequence of Sphingosine 1-phosphate receptor 3 (Q99500 whole entry): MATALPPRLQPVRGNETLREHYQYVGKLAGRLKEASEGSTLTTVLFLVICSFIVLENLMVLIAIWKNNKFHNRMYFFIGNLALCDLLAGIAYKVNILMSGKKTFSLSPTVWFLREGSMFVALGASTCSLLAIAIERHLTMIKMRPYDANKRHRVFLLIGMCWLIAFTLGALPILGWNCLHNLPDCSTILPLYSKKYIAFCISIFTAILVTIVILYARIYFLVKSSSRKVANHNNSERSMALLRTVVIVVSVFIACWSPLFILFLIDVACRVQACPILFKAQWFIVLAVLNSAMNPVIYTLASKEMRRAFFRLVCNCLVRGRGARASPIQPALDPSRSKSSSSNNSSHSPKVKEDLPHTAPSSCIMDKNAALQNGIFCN

## N#Cc1cc(-c2nc(-c3ccc4c(c3)cc3n4CCC3CC(=O)O)no2)ccc1OC(F)(F)F (racemic)
[1]
  EC50: 0.59 nM

## COc1ccc(-c2nc(-c3ccc4c(c3)cc3n4CCC3CC(=O)O)no2)cc1C#N (racemic)
[1]
  EC50: 2.9 nM

## CC(C)Oc1ccc(-c2nc(-c3ccc4c(c3)cc3n4CCC3CC(=O)O)no2)cc1C#N (racemic)
[1]
  EC50: 0.61 nM

## N#Cc1cc(OC(F)(F)F)cc(-c2nc(-c3ccc4[nH]c5c(c4c3)CCC5CC(=O)O)no2)c1 (single isomer, unassigned) [listing 1 of 2 here]
[1]
  EC50: 0.75 nM
[2]
  EC50: > 100000 nM
[3]
  EC50: 1.8 nM
[4]
  EC50: 2.6 nM
[5]
  EC50: 36 nM
[6]
  EC50: > 100000 nM
[7]
  half-life: > 1 h
[8]
  EC50: 462 nM
[9]
  EC50: 15 nM
[10]
  half-life: > 1 h
[11]
  half-life: > 1 h
[12]
  clearance: 1.39 mL/min/kg
[13]
  Cmax: 1400 ng/mL
[14]
  Vd: 0.734 L/kg
[15]
  half-life: 5.46 h
[16]
  AUC(0-t): 11000 ng·h/mL
[17]
  bioavailability: 32.5%

## N#Cc1cc(OC(F)(F)F)cc(-c2nc(-c3ccc4[nH]c5c(c4c3)CCC5CC(=O)O)no2)c1 (single isomer, unassigned) [listing 2 of 2 here]
[18]
  Activity: Active
[19]
  Activity: Active
[20]
  Activity: Active
